# Rows were chosen to be rich in hits. Some 2.7% of all compounds tested hit in one or more screens of this group.
# GSTO1 inh: blocks human GSTO1 in RBBP9 counter-screen; 1.1% of 300,000 active; recombinant GSTO1, activity-based probe fluorescence polarization; P78417; inhibition, % at 5.96 µM;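 active = inhibition above the campaign mean inhibition plus 3 SD, cut at about 35% in these data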;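 also: 0% = GSTO1-1 with DMSO and 100% = wells lacking GSTO1-1 enzyme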
# Target sequence (P78417 whole entry, looked up): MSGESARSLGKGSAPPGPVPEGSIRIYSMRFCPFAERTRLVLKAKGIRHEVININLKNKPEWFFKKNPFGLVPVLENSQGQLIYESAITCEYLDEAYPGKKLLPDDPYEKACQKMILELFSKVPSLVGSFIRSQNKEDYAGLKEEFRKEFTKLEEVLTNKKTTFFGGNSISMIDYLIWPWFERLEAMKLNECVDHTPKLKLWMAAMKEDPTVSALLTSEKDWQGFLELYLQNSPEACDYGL
# SIAE primary: human SIAE inhibition, primary screen. SIAE FP-Rh probe binding, fluorescence polarization. inhibition, % at 9.66 µM. 0.69% of 370,000 active. AID 1053197;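 active = inhibition above a cutoff: mean of compounds within the control limits plus 3 SD of those, cut at about 17% in these data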;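 also: 0% = plate median of compound wells and 100% = probe without SIAE protein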
# PAD4 FP inh: inhibitors of human PAD4 | Q9UM07 | recombinant PAD4, RCA probe fluorescence polarization | inhibition, % at 6.36 µM | 0.41% of 330,000 active | AID 485272;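 active = percent inhibition above a cutoff equal to the mean of all tested compounds plus 3 SD, cut at about 15% in these data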;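 also: 0% = PAD4 with RCA probe and DMSO and 100% = probe without PAD4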
# PRMT1 inh: PRMT1 (human) inhibition, primary screen. 1.3% of 370,000 active. recombinant PRMT1, activity-based probe fluorescence polarization. AID 652257. inhibition, % at 2.79 µM. Q99873;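 active = inhibition above about 21% made by adding two undisclosed values, limit read from the data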
# Target sequence (Q99873 whole entry, looked up): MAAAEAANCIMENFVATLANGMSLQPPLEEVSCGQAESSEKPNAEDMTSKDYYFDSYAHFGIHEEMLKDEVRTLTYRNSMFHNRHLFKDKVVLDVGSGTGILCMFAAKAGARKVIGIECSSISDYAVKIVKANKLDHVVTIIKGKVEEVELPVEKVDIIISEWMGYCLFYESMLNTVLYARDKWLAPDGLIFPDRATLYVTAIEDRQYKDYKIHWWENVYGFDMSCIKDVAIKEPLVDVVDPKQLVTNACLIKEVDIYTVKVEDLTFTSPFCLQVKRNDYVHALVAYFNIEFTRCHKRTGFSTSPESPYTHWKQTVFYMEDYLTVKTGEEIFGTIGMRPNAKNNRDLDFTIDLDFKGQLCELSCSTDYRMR
# RBBP9 inh: blocks human serine hydrolase RBBP9 | O75884 | recombinant RBBP9, FP-Rh probe fluorescence polarization | inhibition, % at 7.94 µM | 0.2% of 220,000 active;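 active = inhibition above the campaign mean of all tested compounds plus 3 SD, cut at about 14% in these data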;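 also: plate controls were DMSO wells with RBBP9 for no effect and wells lacking RBBP9 protein for full effect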
#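 Material: RBBP9 protein. Amount: RBBP9 at 2.5 µM in dispensed solution, before mixing. Schedule: 30 min then 45 min, 25 °C. Medium: Tris buffer pH 8.0, NaCl, Pluronic. Measured by: fluorescence polarization. Measure: percent inhibition from mP, scaled between DMSO and no-protein wells. Replication: one well per compound.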
# Numbers without * were called inactive; nt = not tested or not shown.
SMILES,GSTO1 inh,SIAE primary,PAD4 FP inh,PRMT1 inh,RBBP9 inh
CC1CC1C(=O)OCC(=O)NCc1ccc(Cl)cc1 (centres undefined),7,1,-2,5,-5
CCc1nnc(NC(=O)CSc2nc3c(C)cccc3[nH]2)s1,36*,-4,0,2,-7
Cc1ccc(NC(=S)NNc2ccc(C(=O)O)cc2[N+](=O)[O-])cc1C,36*,7,1,2,nt
O=C(N/N=C\c1ccc([N+](=O)[O-])s1)c1cncc(Br)c1,43*,-6,3,-2,-1
COc1ccccc1C1=NNC(=Nc2cccc(S(=O)(=O)N(C)C)c2)SC1,-6,-7,2,22*,-7
Cn1c(=O)oc2cc(S(=O)(=O)NC3CCN(Cc4ccccc4)CC3)ccc21,37*,2,-3,2,-6
COc1cc(/C=N/NC(=O)[C@H](Cc2c[nH]c3ccccc23)NC(=O)OCC(C)C)cc([N+](=O)[O-])c1O,21,33*,4,12,2
O=C1C=CC2C3C(=O)N(c4ccccc4)C(=O)C3C1N2Cc1ccccc1 (centres undefined),nt,-1,nt,24*,nt
CCOC(=O)c1c(-n2c(C)cc(C=O)c2C)sc2c1CCCC2,3,-9,-4,-2,-1
O=C(/C=C/c1ccco1)NC(=S)Nc1ccccc1,4,-5,-5,23*,nt
O=C(NC(=S)Nc1ccccc1[N+](=O)[O-])c1ccccc1Cl,2,-7,-5,-1,-1
O=S(=O)(Nc1c(S(=O)(=O)c2ccccc2)c2nc3ccccc3nc2n1C1CCCCC1)c1ccccc1,49*,6,-8,0,-10
Nc1[nH]c(C(=O)c2ccccc2)c(-c2ccccn2)c1C(=O)c1c[nH]c2ccccc12,nt,1,nt,1,nt
Oc1ccccc1/C=N/Nc1cc(N2CCCC2)nc(N2CCCC2)n1,73*,0,-11,7,-2
O=C1CSC(=S)N1N=Cc1ccc(Cl)s1,nt,-44,nt,25*,nt
CCC(C)NC(=O)C1CCN(S(=O)(=O)c2ccc(Br)s2)CC1 (centres undefined),1,6,-2,-2,-1
C#CCNC(=O)C1=C[C@@H](C2CCCCC2)C[C@@H](OCCCCO)O1,6,0,-2,-2,-2
COc1ccc(C(=O)CCN2CCCC(C)C2)cc1 (centres undefined),-8,0,3,25*,nt
Cc1cn(C(=O)c2cccc(Br)c2)c(C)n1,7,-6,0,3,-8
Oc1c(I)cc(I)c2cccnc12,-6,34*,1,6,13
CCN1CCN(Cc2c(O)ccc3c2O/C(=C\c2ccccc2)C3=O)CC1,4,-4,0,14,-6
Cc1ccccc1CS(=O)(=O)Cc1ccc(C(=O)NCCc2ccccc2)o1,-2,-5,1,8,nt
CCOC(=O)CCN(Cc1cccs1)S(=O)(=O)c1ccc(F)cc1,38*,-5,-1,3,-2
COc1ccc(C(=O)/C=C(\C)Nc2ccc3c(c2)OCO3)cc1,8,9,-1,22*,-4
COC(=O)C1CSC(C(=O)OC)N1C(=O)Nc1ccccc1 (centres undefined),-6,-2,5,24*,-9
SMILES,GSTO1 inh,SIAE primary,PAD4 FP inh,PRMT1 inh,RBBP9 inh
COc1ccc(OC)c(S(=O)(=O)N2CCc3ccccc32)c1,3,-2,-2,1,7
COc1cc(NS(=O)(=O)c2ccc(NC(=O)c3ccc(C)o3)cc2)nc(OC)n1,-8,-2,-2,-1,2
CCCCOc1ccc(-c2c(C(=O)Nc3ccccc3)c(C)[nH]c(=S)c2C#N)cc1,-2,-7,-8,23*,-5
CCOc1ccc(C=Nn2c(-c3ccc(F)cc3)n[nH]c2=S)cc1,nt,1,nt,23*,nt
O=C(Nc1nncs1)c1ccc(S(=O)(=O)c2ccccc2)cc1,4,-3,-6,-2,-6
Cc1ccc2[nH]c3c(c2c1)CN(C(=O)CN(C)CC1OCCO1)CC3,17,-2,-13,22*,-9
COc1ccccc1N1CCN(C(=O)c2cc(C)on2)CC1,2,9,-3,-3,nt
O=C(Cc1coc2ccc3ccccc3c12)N1CCCC1,-4,3,3,-2,-7
COc1ccc(-c2[nH]nc3c2C(c2ccoc2)C(C#N)=C(N)O3)cc1 (centres undefined),21,-7,-8,0,-14
Cc1cc(C(=O)CSc2nnc(N)s2)c(C)n1-c1c(C)n(C)n(-c2ccccc2)c1=O,17,0,-5,3,-2
CC12CCC(=O)N1C(C(=O)Nc1nccs1)CS2 (centres undefined),nt,3,nt,-1,nt
O=C(Nc1cccc(Cl)c1)c1cc(N=Nc2ccc([N+](=O)[O-])cc2Cl)ccc1O,-8,22*,4,-1,9
COC(=O)c1sc2nc(-c3ccccc3)c3c(c2c1N)CCCC3,-2,7,0,-1,-2
CCC(/C=N/NC(=O)C(=O)N/N=C/C(CC)CC)CC,3,4,-5,-1,-4
CN1CC=C2C(C#N)=C(N)C(C#N)(C#N)[C@H](c3cccs3)[C@H]2C1,11,nt,8,nt,8
CCN1CCN(Cc2c(O)ccc3c2O/C(=C\C=C\c2ccccc2)C3=O)CC1,7,-5,-6,22*,-9
C/C=C/C=C\C(=O)Nc1cccc(C2=NOC3(C2)C[C@@H](C(N)=O)N(C(=O)c2cc([N+](=O)[O-])cc([N+](=O)[O-])c2)C3)c1 (some centres undefined),6,-2,2,23*,nt
CCOc1cc(OCC)c(C(C)=O)cc1OCC,nt,-3,-18,1,nt
OCC1OC(n2cnc3c(=S)nc[nH]c32)CC1O (centres undefined),nt,2,nt,21*,nt
c1coc(-c2nc3c4ccccc4ccn3c2Cc2ccsc2)c1,nt,-4,nt,32*,nt
O=C(O)c1c(C(=O)O)c(-c2ccc(Cl)c(Cl)c2)n2c1CSC2,-16,-1,-2,30*,nt
Cc1cc(NS(=O)(=O)c2ccc(Nc3nc(-c4sc(N)nc4C)cs3)cc2)no1,37*,nt,-21,nt,2
O=C1/C(=C/C=C/c2ccccc2)Oc2c1ccc(O)c2CN1CCN(CCO)CC1,5,-11,-2,21*,-3
Cc1ccccc1NC(=O)CS(=O)(=O)c1cn(CC(=O)N2CCOCC2)c2ccccc12,-4,-1,3,-3,0
COc1ccc(NCc2cc3cc(OC)ccc3[nH]c2=O)cc1,9,5,-7,21*,3
CC(C)(C)c1ccc(NC(=O)COC(=O)c2ccc([N+](=O)[O-])s2)cc1,40*,12,-14,1,0
Cc1cccc(-n2nc3c(c2NC(=O)CCCl)CSC3)c1,20,1,-4,4,nt
O=C(COC(=O)c1ccc(S(=O)(=O)N2CCCC2)cc1)Nc1ccccc1Cl,nt,-1,nt,0,nt
Cc1ccc(S(=O)(=O)c2nc(S(C)(=O)=O)sc2N2CCCCCC2)cc1,0,-3,0,0,nt
CCCCNc1cc(NC(C)=O)cc2cc(OC)c(OC)cc12,35*,2,-14,4,-2

# Screens as filed in PubChem BioAssay.
